Laboratory results published in ChEMBL document CHEMBL3085651, “Anti-cancer evaluation of carboxamides of furano-sesquiterpene carboxylic acids from the soft coral Sinularia kavarattiensis” (Bioorg Med Chem Lett, 2013).

What was measured:
[1] = system: HeLa; test: Cytotoxicity against human HeLa cells assessed as cell viability after 48 hrs by MTT assay; format: functional, cell-based
Procedure, shortened: (§1)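 A549 and HeLa cells grown in DMEM with non-essential amino acids and 10% FBS at 37 °C, 5% CO2. Subconfluent cells were trypsinized, plated at 1 × 10^4 cells per well in 96-well plates, and exposed to a range of concentrations for 48 h. MTT was added for 1 h, and formazan was dissolved in DMSO and read by absorbance. IC50 is mean ± SD of three independent experiments.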

[2] = target: T1, Phospholipase A2 (Apis mellifera, UniProt P00630); test: Inhibition of bee venom phospholipase A2
T1 sequence (P00630 whole entry): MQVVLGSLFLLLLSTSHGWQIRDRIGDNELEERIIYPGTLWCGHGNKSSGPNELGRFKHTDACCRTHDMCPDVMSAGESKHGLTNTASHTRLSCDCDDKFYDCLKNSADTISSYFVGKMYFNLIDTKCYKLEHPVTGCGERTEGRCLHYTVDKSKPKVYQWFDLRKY

[3] = system: A549; test: Cytotoxicity against human A549 cells assessed as cell viability after 48 hrs by MTT assay; format: functional, cell-based; details: A549, 48 h; procedure, shortened: as §1
[4] = system: DU-145; test: Cytotoxicity against human DU145 cells assessed as cell viability after 48 hrs by MTT assay; format: functional, cell-based; details: DU-145, 48 h
Procedure, shortened: (§2)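 DU145 and MCF-7 cells grown in MEM with non-essential amino acids, 1 mM sodium pyruvate, […] bovine insulin and 10% FBS at 37 °C, 5% CO2. Cells were seeded at 1 × 10^4 per well in 96-well plates and treated at varied concentrations for 48 h. MTT reduction was measured over 1 h, with DMSO-solubilized formazan read by absorbance. IC50 is mean ± SD, n = 3 independent experiments.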

[5] = system: MCF7; test: Cytotoxicity against human MCF7 cells assessed as cell viability after 48 hrs by MTT assay; format: functional, cell-based; details: MCF7, 48 h; procedure, shortened: as §2
[6] = system: THP-1; test: Cytotoxicity against human THP1 cells assessed as cell viability after 48 hrs by MTT assay; format: functional, cell-based; details: THP-1, 48 h
Procedure, shortened: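 THP-1 cells cultured in RPMI-1640 containing 2-mercaptoethanol and 10% FBS, humidified 5% CO2, 37 °C. They were seeded at 1 × 10^4 cells per well in 96-well plates and incubated with graded compound concentrations for 48 h. MTT was added for the final 1 h, and formazan was dissolved in DMSO for absorbance reading. IC50 is mean ± SD of three independent experiments.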

SMILES	IC50 [1] [µM]	IC50 [2] [µM]	IC50 [3] [µM]	IC50 [4] [µM]	IC50 [5] [µM]	IC50 [6] [µM]
C=C/C(C)=C\CC/C(C)=C/c1cc(C(=O)O)co1	81	500	89.3	60.1	61.9	56.6
C=C/C(C)=C/CC/C(C)=C/c1cc(C(=O)O)co1	80.4		89.7	38.9	74.5	39.8
C=C/C(C)=C\CC/C(C)=C/c1cc(C(=O)OC)co1	59.4		89.6	59.3	75.4	51.4
C=C/C(C)=C/CC/C(C)=C/c1cc(C(=O)OC)co1	35.5		28.6	25.1	28.9	25.8
C=C/C(C)=C\CC/C(C)=C/c1cc(C(=O)N2CCN(C)CC2)co1	30.5		23.6	24.1	27.9	20.8
C=C/C(C)=C\CC/C(C)=C/c1cc(C(=O)N2CCN(CC)CC2)co1	35.9		27.9	20.4	30.3	26.5
C=C/C(C)=C\CC/C(C)=C/c1cc(C(=O)N2CCN(c3ccccc3)CC2)co1	32.1		28.3	30.3	39.8	28.6
C=C/C(C)=C\CC/C(C)=C/c1cc(C(=O)N2CCN(Cc3ccccc3)CC2)co1	59.4		50.7	45.3	53.7	50.9
C=C/C(C)=C\CC/C(C)=C/c1cc(C(=O)N2CCN(Cc3ccc4c(c3)OCO4)CC2)co1	44.2		45.5	17.9	50.8	15.9
C=C/C(C)=C\CC/C(C)=C/c1cc(C(=O)N2CCN(C(c3ccccc3)c3ccccc3)CC2)co1	28.5		24.6	16.8	26.7	17.8
C=C/C(C)=C\CC/C(C)=C/c1cc(C(=O)Nc2ccc(C)cc2)co1	59.5		63.2	56.5	65.3	60.4
C=C/C(C)=C\CC/C(C)=C/c1cc(C(=O)NCCCNC(=O)c2coc(/C=C(\C)CC/C=C(/C)C=C)c2)co1	73.4		69.7	41.3	57.7	59
